From ChEMBL document CHEMBL4376814, “Novel cyclin-dependent kinase 9 (CDK9) inhibitor with suppression of cancer stemness activity against non-small-cell lung cancer” (Eur J Med Chem, 2019)

Experiments:
[1] = target: CDK9/cyclin T1 (Homo sapiens) (UniProt O60563+P50750); assay: Inhibition of recombinant full-length human CDK9/cyclinT1 at 1 uM using KTFCGTPEYLAPEVRREPRILSEEEQEMFRDFDYIADWC peptide as substrate measured after 40 mins in presence of [gamma33P]ATP by scintillation counting method relative to control; assay type: protein-complex assay
In short: (§1)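 Percent inhibition of kinase activity at a single compound concentration, measured by the outsourced Eurofins KinaseProfiler panel. Values are the mean of two independent experiments.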

[2] = target: CDK4/Cyclin D3 (Homo sapiens) (UniProt P11802+P30281); assay: Inhibition of recombinant full-length human CDK4/cyclinD3 at 500 nM using Rb fragment as substrate measured after 40 mins in presence of [gamma33P]ATP by scintillation counting method relative to control; assay type: protein-complex assay; in short: as §1
HepG2 = assay: Antiproliferative activity against human HepG2 cells assessed as inhibition of cell viability at 500 nM after 72 hrs by CCK-8 assay relative to control; assay type: functional; conditions: HepG2, 72 h
In short: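 Single-concentration viability screen using CCK-8. Cells were seeded at 3000/well and treated for 72 h. A450 read after 1-4 h with reagent. Percent inhibition calculated against untreated control and blank wells as (Ac−As)/(Ac−Ab)×100%.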

A549 [3] = assay: Induction of apoptosis in human A549 cells assessed as necrotic cells at 0.25 uM after 48 hrs by AnnexinV-FITC/PI staining-based flow cytometric analysis (reference value: 0.664%); assay type: functional
A549 [4] = assay: Induction of apoptosis in human A549 cells assessed as necrotic cells at 0.5 uM after 48 hrs by AnnexinV-FITC/PI staining-based flow cytometric analysis (reference value: 0.664%); assay type: functional
[5] = target: Activin receptor type-1-like (Homo sapiens) (UniProt P37023); assay: Inhibition of recombinant human ALK1 (142 to end residues) at 1 uM using casein as substrate measured after 40 mins in presence of [gamma33P]ATP by scintillation counting method relative to control
Sequence of Activin receptor type-1-like (Homo sapiens) (P37023 whole entry): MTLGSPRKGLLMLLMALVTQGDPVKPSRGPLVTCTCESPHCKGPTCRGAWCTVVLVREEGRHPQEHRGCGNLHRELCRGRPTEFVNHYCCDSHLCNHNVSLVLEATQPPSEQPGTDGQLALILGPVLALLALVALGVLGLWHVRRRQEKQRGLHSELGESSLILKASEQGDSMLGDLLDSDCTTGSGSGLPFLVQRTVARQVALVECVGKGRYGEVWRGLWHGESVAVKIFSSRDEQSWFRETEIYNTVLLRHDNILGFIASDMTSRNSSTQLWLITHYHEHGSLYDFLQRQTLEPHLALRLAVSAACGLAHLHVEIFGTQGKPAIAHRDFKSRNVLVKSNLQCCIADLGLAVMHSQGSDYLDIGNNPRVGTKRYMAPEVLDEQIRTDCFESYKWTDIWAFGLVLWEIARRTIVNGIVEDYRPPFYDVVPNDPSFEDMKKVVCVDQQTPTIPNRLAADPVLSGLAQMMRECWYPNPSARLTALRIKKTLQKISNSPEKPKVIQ

[6] = tested on: Tyrosine-protein kinase Blk (Homo sapiens), P51451 [UNDEFINED MUTATION]; assay: Inhibition of full-length recombinant human BLK M287V mutant at 1 uM using poly(Glu, Tyr) 4:1 as substrate measured after 40 mins in presence of [gamma33P]ATP by scintillation counting method relative to control; in short: as §1
Homo sapiens = species: Homo sapiens; assay: Inhibition of recombinant human Mer H628Q/R794A mutant (557 to 882 residues) at 1 uM using GGMEDIYFEFMGGKKK as substrate measured after 40 mins in presence of [gamma33P]ATP by scintillation counting method relative to control
[7] = target: Hepatocyte growth factor receptor (Homo sapiens) (UniProt P08581); assay: Inhibition of recombinant human MET A1209G/V1290L mutant (974 to end residues) at 1 uM using KKKGQEEEYVFIE as substrate measured after 40 mins in presence of [gamma33P]ATP by scintillation counting method relative to control
[8] = target: CDK7/Cyclin H/MNAT1 (Homo sapiens) (UniProt P51946+P50613+P51948); assay: Inhibition of human full length recombinant CDK7/cyclinH/MAT1 at 1 uM using peptide as substrate incubated for 40 mins in presence of [gamma-33P]ATP at by radiometric assay relative to control; assay type: protein-complex assay
[9] = target: Casein kinase II subunit alpha (Homo sapiens) (UniProt P68400); assay: Inhibition of full length recombinant human CK2alpha1 at 1 uM using RRRDDDSDDD as substrate measured after 40 mins in presence of [gamma33P]ATP by scintillation counting method relative to control
Sequence of Casein kinase II subunit alpha (Homo sapiens) (P68400 whole entry, looked up): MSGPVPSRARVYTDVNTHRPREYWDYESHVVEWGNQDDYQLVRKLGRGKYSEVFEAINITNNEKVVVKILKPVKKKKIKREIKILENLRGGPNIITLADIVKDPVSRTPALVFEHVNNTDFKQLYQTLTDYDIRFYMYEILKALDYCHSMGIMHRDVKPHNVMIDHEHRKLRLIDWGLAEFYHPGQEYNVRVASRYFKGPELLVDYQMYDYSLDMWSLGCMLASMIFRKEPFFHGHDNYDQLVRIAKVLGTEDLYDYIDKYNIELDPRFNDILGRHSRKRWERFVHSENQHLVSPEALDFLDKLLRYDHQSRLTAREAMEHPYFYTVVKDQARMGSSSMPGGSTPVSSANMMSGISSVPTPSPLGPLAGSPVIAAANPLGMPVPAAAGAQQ

[10] = tested on: Mast/stem cell growth factor receptor Kit (Homo sapiens), P10721 [D816H]; assay: Inhibition of recombinant human cKit (544 to end residues) D816H mutant at 1 uM using GGMEDIYFEFMGGKKK as substrate measured after 40 mins in presence of [gamma33P]ATP by scintillation counting method relative to control
Sequence of Mast/stem cell growth factor receptor Kit (Homo sapiens), P10721 [D816H] (P10721 whole entry D816H): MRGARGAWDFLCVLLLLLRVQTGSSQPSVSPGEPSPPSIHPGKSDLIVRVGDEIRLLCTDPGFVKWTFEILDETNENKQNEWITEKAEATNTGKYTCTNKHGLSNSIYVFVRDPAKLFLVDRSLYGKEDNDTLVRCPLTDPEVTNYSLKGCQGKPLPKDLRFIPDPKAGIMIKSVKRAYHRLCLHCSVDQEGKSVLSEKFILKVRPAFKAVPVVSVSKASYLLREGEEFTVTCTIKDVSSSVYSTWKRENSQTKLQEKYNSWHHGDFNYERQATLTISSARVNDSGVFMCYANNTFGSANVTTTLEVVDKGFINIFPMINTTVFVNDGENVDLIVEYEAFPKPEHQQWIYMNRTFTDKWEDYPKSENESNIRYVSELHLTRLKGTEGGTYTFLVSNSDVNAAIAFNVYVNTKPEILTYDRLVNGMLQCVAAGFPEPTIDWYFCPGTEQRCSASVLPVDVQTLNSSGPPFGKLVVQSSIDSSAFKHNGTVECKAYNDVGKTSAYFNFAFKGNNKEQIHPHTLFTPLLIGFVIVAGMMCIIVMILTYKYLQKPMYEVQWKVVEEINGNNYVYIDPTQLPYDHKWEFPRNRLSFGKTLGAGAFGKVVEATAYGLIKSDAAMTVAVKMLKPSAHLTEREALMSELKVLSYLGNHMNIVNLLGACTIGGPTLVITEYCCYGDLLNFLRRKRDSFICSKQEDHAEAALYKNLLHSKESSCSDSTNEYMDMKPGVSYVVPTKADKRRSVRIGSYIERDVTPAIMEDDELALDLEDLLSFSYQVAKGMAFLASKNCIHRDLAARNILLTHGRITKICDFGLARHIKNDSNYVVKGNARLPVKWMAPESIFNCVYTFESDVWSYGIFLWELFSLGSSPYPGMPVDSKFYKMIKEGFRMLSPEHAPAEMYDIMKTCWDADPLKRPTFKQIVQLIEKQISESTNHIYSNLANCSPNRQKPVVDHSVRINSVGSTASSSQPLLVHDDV
In short: (§2)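 Single-point inhibition at 1 µM was measured in the Eurofins KinaseProfiler panel. Values are the mean of two independent experiments.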

[11] = tested on: Mast/stem cell growth factor receptor Kit (Homo sapiens), P10721 [V654A]; assay: Inhibition of recombinant human cKit (544 to end residues) V654A mutant at 1 uM using GGMEDIYFEFMGGKKK as substrate measured after 40 mins in presence of [gamma33P]ATP by scintillation counting method relative to control; in short: as §2
Sequence of Mast/stem cell growth factor receptor Kit (Homo sapiens), P10721 [V654A] (P10721 whole entry V654A): as the sequence (P10721 whole entry D816H) above, with V654A, H816D counted along it

[12] = target: Tyrosine-protein kinase CSK (Homo sapiens) (UniProt P41240); assay: Inhibition of recombinant full-length human CSK at 1 uM using poly(Glu, Tyr) 4:1 as substrate measured after 40 mins in presence of [gamma33P]ATP by scintillation counting method relative to control; in short: as §2
Sequence of Tyrosine-protein kinase CSK (Homo sapiens) (P41240 2-450 limits assumed): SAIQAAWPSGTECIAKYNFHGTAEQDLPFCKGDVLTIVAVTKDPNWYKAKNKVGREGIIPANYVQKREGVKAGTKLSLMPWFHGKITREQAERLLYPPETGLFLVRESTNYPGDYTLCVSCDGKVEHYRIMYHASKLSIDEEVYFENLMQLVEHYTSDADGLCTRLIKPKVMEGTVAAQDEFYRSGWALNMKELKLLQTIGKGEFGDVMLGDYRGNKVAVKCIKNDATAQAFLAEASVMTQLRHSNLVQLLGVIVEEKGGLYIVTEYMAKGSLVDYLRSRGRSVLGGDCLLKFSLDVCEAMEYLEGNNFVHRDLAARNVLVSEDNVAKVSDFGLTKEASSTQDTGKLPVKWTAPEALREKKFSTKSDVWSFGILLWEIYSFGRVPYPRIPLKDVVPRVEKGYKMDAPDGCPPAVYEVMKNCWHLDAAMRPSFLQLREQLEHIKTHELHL

[13] = target: Death-associated protein kinase 2 (Homo sapiens) (UniProt Q9UIK4); assay: Inhibition of recombinant full-length human DAPK2 at 1 uM using calmodulin as substrate measured after 40 mins in presence of [gamma33P]ATP by scintillation counting method relative to control
[14] = target: Ephrin type-A receptor 3 (Homo sapiens) (UniProt P29320); assay: Inhibition of recombinant human EphA3 (568 to end residues) at 1 uM using poly(Glu, Tyr) 4:1 as substrate measured after 40 mins in presence of [gamma33P]ATP by scintillation counting method relative to control
[15] = tested on: Mitogen-activated protein kinase 14 (Homo sapiens), Q16539 [T106M]; assay: Inhibition of recombinant full-length human SAPK2a T106M mutant at 1 uM using myelin basic protein as substrate measured after 40 mins in presence of [gamma33P]ATP by scintillation counting method relative to control
[16] = target: Mitogen-activated protein kinase 13 (Homo sapiens) (UniProt O15264); assay: Inhibition of recombinant full-length human SAPK4 at 1 uM using myelin basic protein as substrate measured after 40 mins in presence of [gamma33P]ATP by scintillation counting method relative to control
Sequence of Mitogen-activated protein kinase 13 (Homo sapiens) (O15264 whole entry): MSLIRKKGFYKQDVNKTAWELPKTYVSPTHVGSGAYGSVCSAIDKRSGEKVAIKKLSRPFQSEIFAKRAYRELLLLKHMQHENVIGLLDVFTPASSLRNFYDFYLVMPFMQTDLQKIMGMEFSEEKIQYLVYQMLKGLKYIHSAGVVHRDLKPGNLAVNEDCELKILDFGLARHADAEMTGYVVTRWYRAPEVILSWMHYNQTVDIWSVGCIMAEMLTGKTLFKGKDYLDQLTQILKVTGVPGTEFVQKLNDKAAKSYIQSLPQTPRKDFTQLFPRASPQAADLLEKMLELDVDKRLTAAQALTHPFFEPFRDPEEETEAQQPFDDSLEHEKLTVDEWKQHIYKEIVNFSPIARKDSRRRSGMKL

[17] = target: Serine/threonine-protein kinase SBK1 (Homo sapiens) (UniProt Q52WX2); assay: Inhibition of recombinant full-length human SBK1 at 1 uM using KKLRRTLSVA as substrate measured after 120 mins in presence of [gamma33P]ATP by scintillation counting method relative to control
Sequence of Serine/threonine-protein kinase SBK1 (Homo sapiens) (Q52WX2 whole entry, the tested form may be a part): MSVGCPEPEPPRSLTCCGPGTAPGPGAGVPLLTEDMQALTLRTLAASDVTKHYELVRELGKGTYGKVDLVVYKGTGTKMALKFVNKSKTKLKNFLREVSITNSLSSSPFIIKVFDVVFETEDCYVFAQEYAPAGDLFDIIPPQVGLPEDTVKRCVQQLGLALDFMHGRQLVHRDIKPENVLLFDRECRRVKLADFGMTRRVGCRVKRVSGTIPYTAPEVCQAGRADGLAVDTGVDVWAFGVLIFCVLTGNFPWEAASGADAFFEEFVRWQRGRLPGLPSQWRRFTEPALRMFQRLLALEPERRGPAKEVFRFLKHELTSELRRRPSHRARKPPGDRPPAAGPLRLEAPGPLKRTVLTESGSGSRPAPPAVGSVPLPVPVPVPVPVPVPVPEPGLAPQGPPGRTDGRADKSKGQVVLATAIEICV

[18] = target: Mitogen-activated protein kinase kinase kinase kinase 1 (Homo sapiens) (UniProt Q92918); assay: Inhibition of recombinant human HPK1 (1 to 346 residues) at 1 uM using myelin basic protein as substrate measured after 40 mins in presence of [gamma33P]ATP by scintillation counting method relative to control
Sequence of Mitogen-activated protein kinase kinase kinase kinase 1 (Homo sapiens) (Q92918 whole entry, looked up, the tested form may be a part): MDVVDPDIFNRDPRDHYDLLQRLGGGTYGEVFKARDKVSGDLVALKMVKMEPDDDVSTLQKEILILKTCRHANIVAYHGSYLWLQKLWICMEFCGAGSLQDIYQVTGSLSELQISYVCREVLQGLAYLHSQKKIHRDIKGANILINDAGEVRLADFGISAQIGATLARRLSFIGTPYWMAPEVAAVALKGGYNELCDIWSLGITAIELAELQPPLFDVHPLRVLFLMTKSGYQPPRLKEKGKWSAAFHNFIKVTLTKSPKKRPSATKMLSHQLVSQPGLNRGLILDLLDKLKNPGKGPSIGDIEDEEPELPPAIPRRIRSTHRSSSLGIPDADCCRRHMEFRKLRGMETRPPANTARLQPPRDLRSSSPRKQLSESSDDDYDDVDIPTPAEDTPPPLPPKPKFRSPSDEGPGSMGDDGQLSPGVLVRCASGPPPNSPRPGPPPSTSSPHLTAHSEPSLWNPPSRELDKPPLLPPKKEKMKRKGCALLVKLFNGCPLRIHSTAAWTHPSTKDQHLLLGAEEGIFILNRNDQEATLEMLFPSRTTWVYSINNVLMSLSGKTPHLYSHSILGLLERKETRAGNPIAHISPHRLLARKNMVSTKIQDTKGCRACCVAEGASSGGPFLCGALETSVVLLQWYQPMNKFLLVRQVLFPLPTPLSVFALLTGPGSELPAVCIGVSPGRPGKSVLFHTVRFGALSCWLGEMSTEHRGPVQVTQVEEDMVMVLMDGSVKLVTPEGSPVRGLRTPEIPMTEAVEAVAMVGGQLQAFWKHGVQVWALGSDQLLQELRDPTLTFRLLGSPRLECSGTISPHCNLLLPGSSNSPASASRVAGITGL

[19] = tested on: Dual specificity protein kinase TTK (Homo sapiens), P33981 [S389A]; assay: Inhibition of recombinant full-length human TTK S389A mutant at 1 uM using MBP as substrate measured after 40 mins in presence of [gamma33P]ATP by scintillation counting method relative to control
Sequence of Dual specificity protein kinase TTK (Homo sapiens), P33981 [S389A] (P33981 whole entry S389A): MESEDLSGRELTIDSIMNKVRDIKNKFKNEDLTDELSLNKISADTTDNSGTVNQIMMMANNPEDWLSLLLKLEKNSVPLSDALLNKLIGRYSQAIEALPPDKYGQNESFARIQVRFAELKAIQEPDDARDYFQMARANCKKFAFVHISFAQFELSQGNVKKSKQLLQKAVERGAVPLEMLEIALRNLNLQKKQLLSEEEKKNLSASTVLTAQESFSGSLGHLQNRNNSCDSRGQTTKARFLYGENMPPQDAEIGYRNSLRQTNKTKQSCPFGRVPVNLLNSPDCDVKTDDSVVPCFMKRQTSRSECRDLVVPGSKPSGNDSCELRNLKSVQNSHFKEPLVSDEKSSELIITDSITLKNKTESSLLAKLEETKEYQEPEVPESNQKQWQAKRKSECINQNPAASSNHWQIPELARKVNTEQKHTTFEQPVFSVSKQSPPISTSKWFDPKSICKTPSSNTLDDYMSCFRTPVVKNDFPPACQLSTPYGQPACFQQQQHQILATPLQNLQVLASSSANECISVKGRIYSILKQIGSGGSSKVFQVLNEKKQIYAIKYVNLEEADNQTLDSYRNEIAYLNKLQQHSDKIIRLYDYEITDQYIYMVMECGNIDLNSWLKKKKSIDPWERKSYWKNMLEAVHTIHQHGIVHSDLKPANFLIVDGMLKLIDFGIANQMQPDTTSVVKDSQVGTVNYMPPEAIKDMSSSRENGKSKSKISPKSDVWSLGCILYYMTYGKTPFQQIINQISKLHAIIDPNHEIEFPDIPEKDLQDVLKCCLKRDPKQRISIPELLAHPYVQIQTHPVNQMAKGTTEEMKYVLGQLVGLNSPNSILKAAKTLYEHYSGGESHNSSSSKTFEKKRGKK

[20] = target: Serine/threonine-protein kinase VRK1 (Homo sapiens) (UniProt Q99986); assay: Inhibition of human VRK1 at 1 uM by radiometric method relative to control

In the case of `CN(C)C(=O)c1cc2cnc(Nc3ccc(NC(=O)CCCCCCCN=C=S)cc3)nc2n1C1CCCC1`, the inhibition [1] was 98%, the inhibition [2] was 75% and the inhibition at 0.5 µM (HepG2) was 23%. It also gave an Activity (A549 [3]) of 5.83%, an Activity (A549 [4]) of 6.11% and an inhibition [5] of -5%. It also gave an inhibition [6] of 45%, an inhibition (Homo sapiens) of 77% and an inhibition [7] of 84%. The inhibition [8] was 55%, the inhibition [9] was -5% and the inhibition [10] was 59%. The inhibition [11] was 11%, the inhibition [12] was 1% and the inhibition [13] was -8%. The inhibition [14] was 5%, the inhibition [15] was 0% and the inhibition [16] was 10%. For the same molecule, the inhibition [17] was 88%, the inhibition [18] was 85% and the inhibition [19] was 76%. For the same molecule, the inhibition [20] was 0%.
